Activity calls are given as the source filed them. No cut-off for these calls is given here.
Tests used:
[1] = molecular target: T1, Nucleotide-binding oligomerization domain-containing protein 1 (Homo sapiens) (UniProt Q9Y239); test: Antagonist activity at human NOD1 expressed in HEK-Blue cells assessed as inhibition of C12-iE-DAP-stimulated cell activation at 10 uM preincubated for 3 hrs followed by C12-iE-DAP addition measured after 20 hrs by SEAP reporter gene assay; type: cell-based
T1 sequence (whole entry): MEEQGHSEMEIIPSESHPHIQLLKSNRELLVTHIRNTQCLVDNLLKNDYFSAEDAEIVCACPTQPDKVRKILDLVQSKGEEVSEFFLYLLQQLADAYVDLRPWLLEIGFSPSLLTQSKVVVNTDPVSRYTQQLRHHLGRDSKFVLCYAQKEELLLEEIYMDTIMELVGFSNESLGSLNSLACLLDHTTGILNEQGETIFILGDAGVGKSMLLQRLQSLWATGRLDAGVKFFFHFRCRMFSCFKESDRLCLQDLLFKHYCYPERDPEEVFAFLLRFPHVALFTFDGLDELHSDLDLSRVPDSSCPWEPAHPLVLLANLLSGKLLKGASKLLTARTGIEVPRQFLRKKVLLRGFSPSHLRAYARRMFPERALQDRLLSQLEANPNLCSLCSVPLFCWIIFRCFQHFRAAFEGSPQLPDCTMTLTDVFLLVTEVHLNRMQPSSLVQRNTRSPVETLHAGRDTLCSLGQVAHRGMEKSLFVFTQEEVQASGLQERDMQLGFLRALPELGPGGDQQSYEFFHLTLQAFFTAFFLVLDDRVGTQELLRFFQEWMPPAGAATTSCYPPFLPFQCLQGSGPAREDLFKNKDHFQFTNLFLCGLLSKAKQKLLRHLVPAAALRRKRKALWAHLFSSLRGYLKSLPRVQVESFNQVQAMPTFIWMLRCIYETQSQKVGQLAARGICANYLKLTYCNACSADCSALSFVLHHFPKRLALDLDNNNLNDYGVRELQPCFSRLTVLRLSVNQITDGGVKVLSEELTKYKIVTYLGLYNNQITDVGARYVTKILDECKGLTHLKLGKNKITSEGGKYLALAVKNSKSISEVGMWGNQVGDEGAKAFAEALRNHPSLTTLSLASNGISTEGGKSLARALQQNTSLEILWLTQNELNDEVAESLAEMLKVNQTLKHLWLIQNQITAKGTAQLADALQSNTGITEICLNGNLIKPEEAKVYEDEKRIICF
Outline: (§1)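 HEK-Blue hNOD1 or hNOD2 cells preincubated with compound 3 h, then stimulated 20 h with C12-iE-DAP 50 ng/mL (NOD1) or MDP 100 ng/mL (NOD2); SEAP in supernatant quantified. Primary screen at 10 μM, hits repeated in triplicate; IC50 from dose-response, mean ± SD (n = 3), only for compounds reaching ≥50% inhibition at the screening concentration.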

[2] = molecular target: T1, Nucleotide-binding oligomerization domain-containing protein 1 (Homo sapiens); test: Antagonist activity at human NOD1 expressed in HEK-blue cells assessed as inhibition of C12-iE-DAP-stimulated cell activation at 5 uM preincubated for 3 hrs followed by C12-iE-DAP addition measured after 20 hrs by SEAP reporter gene assay; type: cell-based
[3] = molecular target: T2, Nucleotide-binding oligomerization domain-containing protein 1 (Homo sapiens, UniProt Q9Y239); test: Antagonist activity at human NOD1 expressed in HEK-blue cells assessed as inhibition of C12-iE-DAP-stimulated cell activation preincubated for 3 hrs followed by C12-iE-DAP addition measured after 20 hrs by SEAP reporter gene assay; type: cell-based; outline: as §1
T2 sequence (Q9Y239 whole entry): T1 sequence (whole entry)

[4] = Cytotoxicity against HEK-Blue cells by SRB assay; type: cell-based; conditions: human
[5] = molecular target: T3, Nucleotide-binding oligomerization domain-containing protein 2 (Homo sapiens, UniProt Q9HC29); test: Antagonist activity at human NOD2 expressed in HEK-Blue cells assessed as inhibition of MDP-stimulated cell activation at 10 uM preincubated for 3 hrs followed by MDP addition measured after 20 hrs by SEAP reporter gene assay; type: cell-based; outline: as §1
T3 sequence (Q9HC29 whole entry, the tested form may be a part): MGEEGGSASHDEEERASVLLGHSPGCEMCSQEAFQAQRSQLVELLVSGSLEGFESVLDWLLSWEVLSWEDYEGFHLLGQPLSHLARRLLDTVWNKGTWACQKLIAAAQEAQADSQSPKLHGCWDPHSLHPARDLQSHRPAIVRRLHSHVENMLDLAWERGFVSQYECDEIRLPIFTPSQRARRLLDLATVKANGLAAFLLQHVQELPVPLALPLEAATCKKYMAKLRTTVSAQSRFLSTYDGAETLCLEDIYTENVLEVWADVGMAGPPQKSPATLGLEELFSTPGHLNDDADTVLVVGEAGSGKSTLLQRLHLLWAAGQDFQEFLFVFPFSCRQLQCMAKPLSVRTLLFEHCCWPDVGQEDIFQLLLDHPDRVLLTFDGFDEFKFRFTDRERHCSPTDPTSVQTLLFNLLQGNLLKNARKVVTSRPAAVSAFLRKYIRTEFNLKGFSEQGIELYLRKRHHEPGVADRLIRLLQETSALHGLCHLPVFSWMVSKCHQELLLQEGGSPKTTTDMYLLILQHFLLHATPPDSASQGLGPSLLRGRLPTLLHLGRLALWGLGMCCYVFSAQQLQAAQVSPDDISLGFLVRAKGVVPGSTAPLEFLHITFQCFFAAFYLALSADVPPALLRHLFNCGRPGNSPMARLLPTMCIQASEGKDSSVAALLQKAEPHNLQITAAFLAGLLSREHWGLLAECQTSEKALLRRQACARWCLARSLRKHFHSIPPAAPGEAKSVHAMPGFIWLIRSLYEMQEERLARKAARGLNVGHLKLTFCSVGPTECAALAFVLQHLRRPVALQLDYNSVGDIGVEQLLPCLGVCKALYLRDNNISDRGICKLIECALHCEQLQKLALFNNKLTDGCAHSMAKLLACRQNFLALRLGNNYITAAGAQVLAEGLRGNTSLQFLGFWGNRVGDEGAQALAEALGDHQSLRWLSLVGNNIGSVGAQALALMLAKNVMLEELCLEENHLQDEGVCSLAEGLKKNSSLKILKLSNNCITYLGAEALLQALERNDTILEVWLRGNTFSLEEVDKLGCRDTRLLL

[6] = molecular target: T3, Nucleotide-binding oligomerization domain-containing protein 2; test: Antagonist activity at human NOD2 expressed in HEK-Blue cells assessed as inhibition of MDP-stimulated cell activation at 5 uM preincubated for 3 hrs followed by MDP addition measured after 20 hrs by SEAP reporter gene assay; type: cell-based
[7] = molecular target: T3, Nucleotide-binding oligomerization domain-containing protein 2; test: Antagonist activity at human NOD2 expressed in HEK-Blue cells assessed as inhibition of MDP-stimulated cell activation preincubated for 3 hrs followed by MDP addition measured after 20 hrs by SEAP reporter gene assay; type: cell-based; outline: as §1
[8] = molecular target: T1, Nucleotide-binding oligomerization domain-containing protein 1 (Homo sapiens); test: Inhibition of NOD1 in human PBMC-derived macrophages assessed as reduction in C12-iE-DAP-stimulated IL6 mRNA expression at 1 uM preincubated for 1 hr followed by C12-iE-DAP stimulation for 90 mins by RT-qPCR analysis
Outline: (§2)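 Human CD14+ monocytes from donor PBMC, differentiated 7 days with M-CSF 20 ng/mL to macrophages; 1.0 × 10^6 cells pretreated 1 h with compound (final 0.1% DMSO), then C12-iE-DAP 500 ng/mL or MDP 5 μg/mL for 90 min. IL-6/TNF-α mRNA by qRT-PCR, normalized to GAPDH; stimulated response set to 100%.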

[9] = molecular target: T1, Nucleotide-binding oligomerization domain-containing protein 1 (Homo sapiens); test: Inhibition of NOD1 in human PBMC-derived macrophages assessed as reduction in C12-iE-DAP-stimulated TNFalpha mRNA expression at 1 uM preincubated for 1 hr followed by C12-iE-DAP stimulation for 90 mins by RT-qPCR analysis; outline: as §2
[10] = tested on: Lewis lung carcinoma cell line; test: Antitumor activity against mouse LLC cells implanted in C57BL/6 mouse assessed as tumor weight inhibition at 12 mg/kg, iv administered every 4 days measured 11 days after tumor implantation; type: functional, organism-based

| inhibition [8] | inhibition [9] | SMILES | inhibition [1] | inhibition [2] | IC50 [3] | Activity [4] | inhibition [5] | inhibition [6] | IC50 [7] | TGI [10] |
| --- | --- | --- | --- | --- | --- | --- | --- | --- | --- | --- |
| – | – | CN(C)c1cccc(Oc2cc3c(cc2NC(=O)COCc2ccc(C(F)(F)F)cc2)NC(=O)[C@@H](CCC(=O)N2CCC(F)(F)CC2)NC3=O)c1 | 90.9% | 91.2% | 430 nM | Toxic | 94.8% | 92.8% | 810 nM | – |
| Active | Active | Nc1nc2ccccc2n1S(=O)(=O)c1ccc(Cl)cc1 | – | – | – | – | – | – | – | – |
| – | – | COC(=O)CC[C@H]1NC(=O)c2cc(Oc3cccc(N(C)C)c3)c(NC(=O)COCc3ccccc3)cc2NC1=O | 70.4% | – | – | Non-Toxic | 69.1% | – | – | – |
| – | – | CN(C)c1cccc(Oc2cc3c(cc2NC(=O)COCc2ccc(C(F)(F)F)cc2)NC(=O)[C@@H](CCC(=O)N2CCC(F)CC2)NC3=O)c1 | 92.6% | 90.2% | 580 nM | Toxic | 94.7% | 91.7% | 420 nM | – |
| – | – | CC(=O)O[C@H]1C(=O)[C@@]2(C)[C@H]([C@H](OC(=O)c3ccccc3)[C@]3(O)C[C@H](OC(=O)[C@H](O)[C@@H](NC(=O)c4ccccc4)c4ccccc4)C(C)=C1C3(C)C)[C@]1(OC(C)=O)CO[C@@H]1C[C@@H]2O | – | – | – | – | – | – | – | inactive |
| – | – | COC(=O)CC[C@H]1NC(=O)c2cc(Oc3cccc(N(C)C)c3)c(NC(=O)COCc3ccc(Br)cc3)cc2NC1=O | 93.9% | 91% | 580 nM | – | 95.2% | 85% | 1190 nM | – |
| – | – | COC(=O)CC[C@H]1NC(=O)c2cc(Oc3ccc(Cl)c(N(C)C)c3)c(NC(=O)COCc3ccccc3)cc2NC1=O | 73% | 58.2% | 2900 nM | – | 78.1% | 59.9% | 3550 nM | – |
| – | – | CN(C)c1cccc(Oc2cc3c(cc2NC(=O)COCc2ccccc2)NC(=O)[C@@H](CCC(=O)NC2CC2)NC3=O)c1 | 57.1% | 35.8% | 8620 nM | – | 57% | 43.7% | 7140 nM | – |
| – | – | CCN(CC)C(=O)CC[C@H]1NC(=O)c2cc(Oc3cccc(N(C)C)c3)c(NC(=O)COCc3ccccc3)cc2NC1=O | 80.8% | 80.5% | 1270 nM | – | 76.9% | 60.8% | 3410 nM | – |
| – | – | CN(C)c1cccc(Oc2cc3c(cc2NC(=O)COCc2ccccc2)NC(=O)[C@@H](CCC(=O)N2CCCC2)NC3=O)c1 | 82% | 73.2% | 2370 nM | – | 75.6% | 58.2% | 3790 nM | – |
| – | – | COC(=O)CC[C@H]1NC(=O)c2cc(Oc3cccc(N(C)C)c3)c(NC(=O)COCc3ccc(C(F)(F)F)cc3)cc2NC1=O | 90.7% | 89.8% | 940 nM | – | 91.9% | 89% | 870 nM | – |
| – | – | COC(=O)CC[C@H]1NC(=O)c2cc(Oc3cccc(N(C)C)c3)c(NC(=O)COCc3cccc(F)c3)cc2NC1=O | 89.8% | 83.9% | 1370 nM | – | 82.9% | 67% | 4020 nM | – |
| – | – | COC(=O)CC[C@H]1NC(=O)c2cc(Oc3ccc(Cl)c(N(C)C)c3)c(NC(=O)COCc3ccc(Cl)cc3)cc2NC1=O | 55.1% | 71.8% | 1550 nM | – | 79% | 82.2% | 1020 nM | – |
